Screening results from PubChem BioAssay.
KCC2 mod – KCC2 cotransporter modulators, thallium flux, primary screen, cell-based, HEK293 KCC2, FluoZin-2 fluorescence, MLSMR; Solute carrier family 12 member 5 (Homo sapiens), Q9H2X9; KCC2 cells, thallium flux FluoZin-2 fluorescence; B-score of Tl+ flux slope (higher = more flux/activation; lower = inhibition) at 10 µM; actives 2.2% (n = 190,000); AID 1456, 2008;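 active means thallium flux slope and its plate-corrected score both differing from the plate sample mean at a set confidence after two filtering rounds, in either direction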;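 further: slope of fluorescence scaled to starting intensity during 10 to 20 s after thallium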
STAT1 act – STAT1 signaling activators, primary screen, cell-based, HTS, luciferase reporter; NIH 3T3 STAT1-luciferase reporter, IFN-gamma, luminescence; 100% = IFN-gamma alone, no compound; actives 2.6% (n = 200,000); activation (% of control), % at 5.5 µM;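 active means activation above the screen-wide mean activation plus 3 SD, cut at about 130% in these data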;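 further: raw ratio to IFN-gamma control signal so 100% means no change and 0% no light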
STAT3 act – IL-6 driven STAT3 reporter potentiators, primary screen, U3A cells, luciferase, luminescence, MLSCN library; activation (% of control), % at 5.6 µM; IL-6 STAT3-luciferase reporter; 100% = signal with IL-6 EC80 alone; actives 0.91% (n = 190,000);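 active means activation above the screen-wide mean of compound activation plus 3 SD, cut at about 130% in these data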;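 further: 0% = background luminescence of wells with medium and substrate only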
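Test system: Human STAT1-deficient U3A cells with stable STAT3-luciferase reporter | Also added: Interleukin-6, 33 ng/mL | Timing: Compound pre-incubation 1 h before IL-6, then 6 h stimulation at 37 °C | Technique: Luciferase reporter luminescence | Read-out: Percent of IL-6-only median luminescence | Benchmarks: IL-6-only wells as 100% reference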
HSV augment – enhancers of HSV replication in host cells, fold increase, host cell viability | HSV replication augmentation in cells | maximum fold increase | actives 0.005% (n = 220,000) | AID 1956, 2009; in the data active means maximum fold increase above about 1.5; inconclusive means no clear call, values can overlap the other calls; tested in PC3 cells
STAT3 inh-1 – IL-6 driven STAT3 reporter inhibitors, primary screen, U3A cells, luciferase, luminescence, MLSCN library | IL-6 STAT3-luciferase reporter; host cell line lacks STAT1 | inhibition, % at 5.5 µM | actives 0.89% (n = 190,000) | AID 862, 2007;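 active means inhibition above the mean inhibition across all screened compounds plus 3 SD, cut at about 44% in these data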;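 further: 0% = DMSO only wells and 100% = 100 µM nifuroxazide control wells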
STAT1 inh – STAT1 signaling inhibitors, primary screen, cell-based, HTS, luciferase reporter. actives 0.35% (n = 200,000). AID 920, 2007. inhibition, % at 5.5 µM. NIH 3T3 STAT1-luciferase reporter, IFN-gamma, luminescence;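 active means inhibition above a set limit, the mean inhibition across all tested compounds plus 3 SD, cut at about 34% in these data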;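 further: 0% = IFN-gamma with DMSO and 100% = IFN-gamma with 300 µM nifuroxazide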
STAT3 inh-2 – STAT3 reporter inhibitors, retest of hits, confirmation, U3A cells, luciferase, luminescence; shares compounds with STAT3 inh-1; IL-6 STAT3 luciferase reporter; cell line lacks STAT1; inhibition, % at 5.7 µM; actives 45% (n = 1,200); AID 1265, 2008;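 active means inhibition above the hit cutoff computed for the primary STAT3 screen, cut at about 44% in these data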;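 further: 0% = IL-6 plus DMSO and 100% = IL-6 plus nifuroxazide control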
NFkB inh STAT3ct – NF-kB reporter inhibitors in human cells, confirmation, counter-screen for STAT3 inhibitor project, cell-based, HEK293T, luciferase, TNF-alpha stimulus | shares compounds with STAT3 inh-1 | TNF-alpha induced | inhibition, % at 5.7 µM | actives 36% (n = 1,200) | AID 1308, 2008;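 active means inhibition above the mean of solvent-only control wells plus 3 SD, cutoff set per campaign, cut at about 13% in these data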;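 further: 0% = TNF-alpha with DMSO and 100% = TNF-alpha with MG high control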
STAT1 inh 2 – STAT1 reporter inhibitors, IFN-gamma induced, confirmation, counter-screen for STAT3 inhibitor project, cell-based, NIH 3T3, luciferase luminescence. inhibition, % at 5.7 µM. NIH 3T3 STAT1-luciferase reporter. actives 27% (n = 1,200). shares compounds with STAT3 inh-1;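 active means inhibition above the mean plus 3 SD of solvent-only control wells, limit set per screening run, cut at about 16% in these data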;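 further: 0% = DMSO with IFN-gamma and 100% = nifuroxazide control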
KCC2 sec1 – KCC2 modulators in sodium-free buffer, confirmation, cell-based, HEK293 KCC2, thallium flux, secondary assay | shares compounds with KCC2 mod | FluoZin2 fluorescence; stronger effect = higher value | normalised thallium flux (F/F0 slope) at 10 µM | actives 15% (n = 3,700);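 active means thallium flux slope above the same plate's solvent-only control mean plus 3 SD; inconclusive means the two replicate wells disagree; inactive means no significant difference from solvent-only control wells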
KCC2 bumet counter – thallium flux persisting under bumetanide in KCC2 cells, confirmation, counter-screen for KCC2 modulator project, cell-based, HEK293 KCC2, FluoZin2, secondary assay 3; shares compounds with KCC2 mod; HEK293-KCC2 + bumetanide/ouabain; stronger effect = higher value; normalized thallium flux at 10 µM; actives 49% (n = 3,700); AID 1714, 2009;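 active means thallium entry rate above the same plate's blocked-transporter control wells by more than 3 SD; inconclusive means the two repeat wells disagree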;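 further: raw slope of fluorescence over initial fluorescence between 10 and 20 s after thallium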
KCC2 sec2 – KCC2 modulators without ouabain present, confirmation, cell-based, HEK293 KCC2, thallium flux, FluoZin2, secondary assay 2. shares compounds with KCC2 mod. thallium flux FluoZin2 fluorescence; actives lie on both sides; F/F0 rise rate, 10–20 s post-thallium. normalized thallium flux at 10 µM. actives 23% (n = 3,700). AID 1715, 2009;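 active means thallium flux slope more than 3 SD above or below the plate's solvent-only control mean, mostly below; inconclusive means the two repeat wells disagreed; inactive means no significant shift from solvent-only controls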;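 further: raw slope with 0.1% DMSO as baseline and bumetanide as block control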
HEK counter1 – thallium flux modulation in parental HEK cells, confirmation, counter-screen for KCC2 modulator project, cell-based, counterscreen 1; HEK293 parental cells, thallium flux FluoZin2, ouabain; baseline-ratio fluorescence slope, 10–20 s after thallium; shares compounds with KCC2 mod; thallium flux rate (normalised fluorescence) at 10 µM; AID 1716, 2009; actives 46% (n = 3,700);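 active means thallium flux rate significantly above the same plate's solvent-only control wells, beyond their mean plus 3 SD; inconclusive means the two replicate wells gave conflicting results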
KCC2 retest ouab – KCC2 inhibitors and activators, ouabain retest, confirmation, HEK-KCC2 cells | actives 48% (n = 3,700) | raw Tl+ flux slope (below DMSO = inhibition, above = activation) at 10 µM | AID 1717, 2009 | shares compounds with KCC2 mod | HEK293-KCC2, thallium flux FluoZin2 fluorescence; bidirectional: low = inhibitor, high = activator;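 active means thallium flux slope beyond 3 SD from same-plate DMSO control mean in most replicates, usually higher, sometimes lower; inconclusive means repeat tests gave conflicting results; inactive means no significant difference from controls in most replicates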;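 further: slope of initial-normalized fluorescence between seconds 10 and 20 after thallium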
HEK counter2 – native HEK Tl+ uptake effects, second counter-screen – HEK cells, counterscreen 2, counter-screen for KCC2 modulator project, confirmation. shares compounds with KCC2 mod. actives 33% (n = 3,700). thallium flux slope at 10 µM. HEK293 parental, thallium flux FluoZin-2 fluorescence slope;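 active means thallium flux slope above the same plate's solvent-control mean plus 3 SD in both duplicate wells; inconclusive means duplicate wells that disagreed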;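 further: run without ouabain in cells lacking the KCC2 cotransporter; slope of fluorescence scaled to its starting value between 10 and 20 s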
* hit, by the source's call; i = inactive; ? = inconclusive; . = no result shown. An excerpt weighted towards active compounds, which were near 5.5% of everything screened.

SMILES	KCC2 mod	STAT1 act	STAT3 act	HSV augment	STAT3 inh-1	STAT1 inh	STAT3 inh-2	NFkB inh STAT3ct	STAT1 inh 2	KCC2 sec1	KCC2 bumet counter	KCC2 sec2	HEK counter1	KCC2 retest ouab	HEK counter2
CC(C)c1ccc(NC(=O)c2csnn2)cc1	6.7*	146*	64	i	45*	-50	8	-21	-79	0.016	0.0042	0.029	0.007	0.015	0.0098
CC(C)C(=O)Nc1ncc(C(F)(F)F)cc1Cl	0.13	110	100	i	3	-11	.	.	.	.	.	.	.	.	.
Cc1ccc(-c2csc(N3CCC(NS(=O)(=O)c4ccc5c(c4)OCCO5)CC3)n2)cc1	0.21	88	81	i	24	13	.	.	.	.	.	.	.	.	.
COc1ccc(O)c(C(=O)CC(=O)c2ccc(F)cc2)c1	23*	110	35	i	77*	-11	27	-10	-112	?	0.07*	0.035	?	0.054*	?
Cc1ccc(-c2nnc(-c3ccccc3S(=O)(=O)Cc3ccc(Cl)cc3)o2)cc1	.	105	102	i	8	-5	.	.	.	.	.	.	.	.	.
O=C(NC1CC1)c1cc2c(s1)-c1ccccc1OC2	.	120	46	i	71*	-22	63*	-7	-42	0.0071	0.0059	0.035	0.0039	0.017*	0.011
Cn1cnc(S(=O)(=O)Nc2ccccc2C(=O)NCC2CC2)c1	0.1	.	.	i	.	.	.	.	.	.	.	.	.	.	.
CC(=O)Nc1ccc(Nc2cc(C)nc3c(-c4ccccc4)cnn23)cc1	-3.9*	150*	55	i	55*	-56	-2	-57	-150	0.0078	0.0092*	0.032	0.0074	0.02	0.011
